Broadly, the IC50 is the midpoint of a concentration-inhibition curve.

The species entered for series [1] is Homo sapiens. The series can be described thus: Selectivity index, ratio of IC50 for human recombinant MAOA to IC50 for human recombinant MAOB. The gist of the method: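 Ratio of IC50 for MAO-A to IC50 for MAO-B. Both IC50s from the kynuramine fluorescence assay: MAO-A with 45 µM kynuramine, MAO-B with 30 µM. Each run in triplicate.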
The species named for series [2] is Homo sapiens. The series can be described thus: Selectivity index, ratio of Ki for human recombinant MAOA to Ki for human recombinant MAOB. In short, it runs like this: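 Ki values derived from IC50s by the Cheng–Prusoff equation. MAO-A used [S] 45 µM and Km 16.1 µM; MAO-B used [S] 30 µM and Km 22.7 µM. Index is Ki(MAO-A)/Ki(MAO-B).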
Series [3] has as its target T1, Amine oxidase [flavin-containing] A (Homo sapiens, UniProt P21397).
T1 sequence (P21397 whole entry): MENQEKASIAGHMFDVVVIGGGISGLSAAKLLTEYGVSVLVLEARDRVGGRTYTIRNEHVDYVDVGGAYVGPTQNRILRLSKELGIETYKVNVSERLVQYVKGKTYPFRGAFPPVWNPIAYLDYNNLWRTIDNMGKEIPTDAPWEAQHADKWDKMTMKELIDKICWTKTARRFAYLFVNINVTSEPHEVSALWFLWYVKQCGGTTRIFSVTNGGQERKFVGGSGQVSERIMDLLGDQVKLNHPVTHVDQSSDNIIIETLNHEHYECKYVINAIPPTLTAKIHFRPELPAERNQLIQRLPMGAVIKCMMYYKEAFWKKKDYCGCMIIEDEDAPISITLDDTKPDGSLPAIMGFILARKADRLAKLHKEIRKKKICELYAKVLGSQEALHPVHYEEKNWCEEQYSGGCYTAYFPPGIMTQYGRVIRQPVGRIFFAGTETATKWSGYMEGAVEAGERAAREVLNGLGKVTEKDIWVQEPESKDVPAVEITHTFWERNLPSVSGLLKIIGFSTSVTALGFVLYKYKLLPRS
Description: Inhibition of human recombinant MAOA expressed in insect cell microsomes using kynuramine as substrate after 20 mins by fluorescence spectrophotometric analysis. The arrangement: species or system Microsome. In short, it runs like this:
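Recombinant human MAO-A at 0.0075 mg protein/mL, started with enzyme, in 100 mM potassium phosphate pH 7.4 made isotonic with KCl, 4% DMSO. Inhibitor 0.003–100 µM, kynuramine 45 µM final. 20 min at 37 °C, stopped with NaOH. 4-Hydroxyquinoline read by fluorescence against a calibration curve. IC50 from one-site competition fit, triplicate, mean ± SD.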

The target in series [4] is T2, Amine oxidase [flavin-containing] B (Homo sapiens, UniProt P27338).
T2 sequence (P27338 whole entry): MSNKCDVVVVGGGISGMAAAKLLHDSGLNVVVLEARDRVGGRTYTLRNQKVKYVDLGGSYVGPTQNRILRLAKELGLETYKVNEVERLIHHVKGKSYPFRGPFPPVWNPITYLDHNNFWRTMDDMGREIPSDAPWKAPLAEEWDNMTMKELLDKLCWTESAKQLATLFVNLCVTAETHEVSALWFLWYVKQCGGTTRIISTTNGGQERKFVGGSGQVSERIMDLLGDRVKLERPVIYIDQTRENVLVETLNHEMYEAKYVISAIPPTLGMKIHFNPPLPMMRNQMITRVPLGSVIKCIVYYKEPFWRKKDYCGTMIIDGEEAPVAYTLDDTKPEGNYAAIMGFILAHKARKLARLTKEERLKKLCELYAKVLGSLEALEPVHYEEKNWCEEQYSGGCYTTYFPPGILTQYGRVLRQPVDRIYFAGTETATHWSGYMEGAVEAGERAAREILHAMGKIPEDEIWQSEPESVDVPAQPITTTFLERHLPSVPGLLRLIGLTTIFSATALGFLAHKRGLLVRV
Description: Inhibition of human recombinant MAOB expressed in insect cell microsomes using kynuramine as substrate after 20 mins by fluorescence spectrophotometric analysis. The arrangement: species or system Microsome.

For series [5], the target named is T2, Amine oxidase [flavin-containing] B. Description: Reversible inhibition of human recombinant MAOB expressed in insect cell microsomes using kynuramine as substrate assessed as residual activity at 100 times IC50 preincubated for 30 mins followed by 100 fold dilution measured after 20 mins by fluorescence spectrophotometric analysis relative to control. Set-up: species or system Microsome. In short, it runs like this:
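Recombinant human MAO-B (0.75 mg/ml) preincubated 30 min at 37 °C with inhibitor at 0, 10 or 100 × IC50 in pH 7.4 isotonic potassium phosphate with 4% DMSO. Diluted 100-fold with kynuramine to 30 µM substrate and 0.0075 mg/mL enzyme. Then 20 min at 37 °C. Residual 4-hydroxyquinoline formation measured by fluorescence, relative to no-inhibitor control. (R)-deprenyl at 10 × IC50 run as comparator.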

The target of series [6] is T1, Amine oxidase [flavin-containing] A. Description: Ratio of compound IC50 to clorgyline IC50 for human recombinant MAOA.

For the compound `N#Cc1ccc(OCc2ccccc2)cc1C#N`, the Ratio IC50 in series [1] was 227.
For the compound `N#Cc1ccc(SC2CCCC2)cc1C#N`, the Ratio Ki in series [2] was determined as 1.9. Moreover, the IC50 amounted to 2780 nM in series [3] and 887 nM in series [4]. The Ratio IC50 in series [1] was 3.1.
Regarding `N#Cc1ccc(SCc2ccc(Br)cc2)cc1C#N`, in series [2], the Ratio Ki stood at 5330. The IC50 amounted to 218000 nM in series [3] and 25 nM in series [4]. Besides, the Activity in series [5] turned out to be 48%. Further, in series [1], the Ratio IC50 worked out at 8720.
As for `N#Cc1ccc(SC2CCCCC2)cc1C#N`, the Ratio Ki in series [2] is 16.3. The IC50 in series [3] was determined as 5960 nM; in series [4], 223 nM. Moreover, in series [1], the Ratio IC50 was found to be 27.
As for `CC(C)CCSc1ccc(C#N)c(C#N)c1`, the Ratio Ki in series [2] was 3.7. Further, the IC50 is 1450 nM in series [3] and 242 nM in series [4]. Also, the Ratio IC50 in series [1] is 6.
As to `N#Cc1ccc(Sc2ccc(Cl)cc2)cc1C#N`, the Ratio Ki in series [2] came to 59.6. The results for the IC50 in series [3] and in series [4] were 11100 nM and 114 nM, respectively. Moreover, the Ratio IC50 in series [1] came to 97.
As for `N#Cc1ccc(SCc2ccc(F)cc2)cc1`, the Ratio Ki in series [2] is 75. Also, the IC50 was 54700 nM in series [3] and 449 nM in series [4]. In addition, the Ratio IC50 in series [1] worked out at 122.
On the same counts, the results for `N#Cc1ccc(SCCc2ccccc2)cc1` are 18, 54300 nM, 1810 nM and 30.
Consider `N#Cc1ccc(SCc2ccc(Br)cc2)cc1`, for which the Ratio Ki in series [2] amounted to 163. The IC50 in series [3] came to 129000 nM; in series [4], 484 nM. The Ratio IC50 in series [1] amounted to 267.
In the case of `N#Cc1ccc(SC2CCCCC2)cc1`, in series [2], the Ratio Ki worked out at 1.3. Moreover, the IC50 in series [3] is 9870 nM; in series [4], 4770 nM. Also, the Ratio IC50 in series [1] was 2.1.
On the same counts, the results for `N#Cc1ccc(Sc2ccc(Br)cc2)cc1` are 8.2, 8520 nM, 637 nM and 13.
On to `N#Cc1ccc(SCc2ccc(Cl)cc2)cc1C#N`, for which the “Ratio IC50” value stood at 240 in series [6] and 45 in series [1]. Also, the Ratio Ki in series [2] stood at 27. In addition, the IC50 in series [3] is 623 nM; in series [4], 14 nM.
For `N#Cc1ccc(SCCc2ccccc2)cc1C#N`, the Ratio Ki in series [2] stood at 35.5. The IC50 in series [3] amounted to 7190 nM; in series [4] it was 124 nM. In series [1], the Ratio IC50 came out at 58.
Regarding `COc1ccc(CSc2ccc(C#N)cc2)cc1`, in series [2], the Ratio Ki amounted to 4. The IC50 came to 5590 nM in series [3] and 861 nM in series [4]. For the same compound, the Ratio IC50 in series [1] is 6.5.
For the compound `N#Cc1ccc(Sc2ccccc2)cc1C#N`, the Ratio Ki in series [2] was 1. Further, the values for the IC50 in series [3] and in series [4] were 3580 nM and 2130 nM, respectively. Further, the Ratio IC50 in series [1] came out at 1.7.
In the case of `N#Cc1ccc(OCc2ccc(Br)cc2)cc1C#N`, the Ratio IC50 in series [1] came to 134.
Consider `N#Cc1ccc(Sc2ccc(Br)cc2)cc1C#N`, for which, in series [2], the Ratio Ki was 147. The IC50 was determined as 19000 nM in series [3] and 79 nM in series [4]. In series [1], the Ratio IC50 was 240.
In the case of `N#Cc1ccc(SCc2ccc(Cl)cc2)cc1`, the Ratio Ki in series [2] was 23. Moreover, the IC50 in series [3] worked out at 20300 nM; in series [4], 531 nM. For the same compound, the Ratio IC50 in series [1] came out at 38.
Taken in the same sequence, the figures for `COc1ccc(CSc2ccc(C#N)c(C#N)c2)cc1` were 1180, 129000 nM, 67 nM and 1920.
As to `N#Cc1ccc(Sc2ccccc2)cc1`, the Ratio Ki in series [2] turned out to be 2. Further, the results for the IC50 in series [3] and in series [4] were 36900 nM and 11200 nM, respectively. For the same compound, the Ratio IC50 in series [1] came out at 3.3.
On the same counts, the results for `N#Cc1ccc(SCc2ccc(F)cc2)cc1C#N` are 38, 2100 nM, 34 nM and 62.
For the compound `N#Cc1ccc(SCc2ccccc2)cc1C#N`, in series [2], the Ratio Ki was 33. Further, the IC50 turned out to be 9020 nM in series [3] and 167 nM in series [4]. Besides, in series [1], the Ratio IC50 came out at 54.
Taken in the same sequence, the figures for `N#Cc1ccc(SCc2ccccc2)cc1` were 16, 42400 nM, 1580 nM and 27.
In the case of `N#Cc1ccc(Sc2ccc(Cl)cc2)cc1`, the Ratio Ki in series [2] was determined as 2.6. Moreover, the values for the IC50 in series [3] and in series [4] were 18200 nM and 4280 nM, respectively. In addition, the Ratio IC50 in series [1] stood at 4.3.
`N#Cc1ccc(OCc2ccccc2)cc1`: in series [1], the Ratio IC50 is 41.

The values are drawn from ChEMBL document CHEMBL2203130, “Sulfanylphthalonitrile analogues as selective and potent inhibitors of monoamine oxidase B” (Bioorg Med Chem Lett, 2012).
